Activity calls are given as the source filed them. The rule behind the calls is not given here.
Assays:
[1] = Inhibition of HCV NS5B Cdelta21 in presence of heterogenic template RNA; set-up: species or system Hepacivirus hominis
Method in brief: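 Purified NS5B enzyme (C-terminal 21-residue deletion) assayed with heterogenic template RNA. IC50 is the mean of at least two experiments.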

[2] = tested on: Hepatitis C virus; test: Antiviral activity against Hepatitis C virus infected in human HUH7 cells by replicon assay; type: functional, organism-based, Hepacivirus hominis; settings: Huh-7
Method in brief: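 Subgenomic HCV RNA replicon in HUH-7 cells, adapted from the Bartenschlager procedure, run in 10% fetal calf serum unless otherwise stated. EC50 is the mean of at least two experiments.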

[3] = AUC in rat; type: ADME, organism-based; settings: plasma
Method in brief: (§1)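 Given as HCl or trifluoroacetate salts, intravenously (vehicle 20% DMSO/60% PEG400/20% H2O) and orally (vehicle PEG400); n = 3. AUC reported with the dose in mpk; oral bioavailability and plasma clearance are derived from these dosings.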

[4] = tested on: Canis familiaris; test: Cardiotoxicity in anesthetized dogs assessed as prolongation of QT interval up to 10 mg/kg; type: toxicity, organism-based, Canis lupus familiaris; set-up: dose 10 mg/kg; settings: dog, in vivo
[5] = species: Homo sapiens; test: Inhibition of human DNA polymerase
[6] = Oral bioavailability in dog; type: ADME, organism-based, Canis lupus familiaris; settings: in vivo; method in brief: as §1
[7] = Intrinsic clearance in rat liver microsomes in presence of NADPH; type: ADME, Microsome
Method in brief: (§2)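 Incubated with liver microsomes (rat, dog, rhesus or human) in the presence of NADPH. Intrinsic clearance is expressed in ml/min/kg.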

[8] = Plasma clearance in dog; type: ADME, organism-based, Canis lupus familiaris; method in brief: as §1
[9] = molecular target: Cytochrome P450 3A4 (Homo sapiens, UniProt P08684); test: Inhibition of CYP3A4 in human liver microsomes; type: ADME, Microsome
[10] = AUC in dog; type: ADME, organism-based, Canis lupus familiaris; settings: plasma; method in brief: as §1
[11] = molecular target: T1, Nuclear receptor subfamily 1 group I member 2 (Homo sapiens, UniProt O75469); test: Activity at human PXR at 10 uM by reporter gene assay
T1 sequence (O75469 whole entry): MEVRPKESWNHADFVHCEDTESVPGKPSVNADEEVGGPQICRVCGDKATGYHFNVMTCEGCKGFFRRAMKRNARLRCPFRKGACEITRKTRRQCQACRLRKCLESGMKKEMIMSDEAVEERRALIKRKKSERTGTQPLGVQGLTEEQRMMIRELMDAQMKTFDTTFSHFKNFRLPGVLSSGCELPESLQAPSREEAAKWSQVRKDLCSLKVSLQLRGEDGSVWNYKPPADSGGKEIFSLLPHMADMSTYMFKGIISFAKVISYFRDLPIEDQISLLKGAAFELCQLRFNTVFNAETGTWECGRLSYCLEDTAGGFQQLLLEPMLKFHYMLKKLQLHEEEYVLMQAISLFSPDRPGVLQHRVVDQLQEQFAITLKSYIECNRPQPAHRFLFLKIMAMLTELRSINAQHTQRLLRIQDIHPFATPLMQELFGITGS

[12] = Oral bioavailability in rat; type: ADME, organism-based; settings: in vivo; method in brief: as §1
[13] = Fraction unbound in rat plasma; type: ADME, cell-free
[14] = Intrinsic clearance in rhesus monkey liver microsomes in presence of NADPH; type: ADME, Macaca mulatta, Microsome; method in brief: as §2
[15] = Plasma clearance in rat; type: ADME, organism-based; method in brief: as §1
[16] = Metabolic stability in po dosed dog assessed as urinary excretion; type: ADME, organism-based, Canis lupus familiaris; settings: urine, read-out: Stability
[17] = AUC in rhesus monkey; type: ADME, organism-based, Macaca mulatta; settings: plasma; method in brief: as §1
[18] = Metabolic stability in po dosed rat assessed as biliary excretion; type: ADME, organism-based; settings: bile, read-out: Stability
[19] = tested on: Hepatocyte; test: Metabolic stability in human hepatocytes after 4 hrs by HPLC; type: ADME, cell-based
Method in brief: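 [3H]-labelled compound incubated 4 h with human hepatocytes. Analysis by HPLC with radiochromatographic detection.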

[20] = Intrinsic clearance in dog liver microsomes in presence of NADPH; type: ADME, Canis lupus familiaris, Microsome; method in brief: as §2
[21] = Oral bioavailability in rhesus monkey; type: ADME, organism-based, Macaca mulatta; settings: in vivo; method in brief: as §1
[22] = Metabolic stability in po dosed rat assessed as urinary excretion; type: ADME, organism-based; settings: urine, read-out: Stability
[23] = Ratio of drug level from liver to plasma in po dosed rat after 6 hrs; type: ADME, organism-based
Method in brief: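 Rats dosed orally; compound concentrations in liver and plasma measured 6 h after administration and expressed as a liver/plasma ratio.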

[24] = Intrinsic clearance in human liver microsomes in presence of NADPH; type: ADME, Microsome; method in brief: as §2
[25] = Fraction unbound in dog plasma; type: ADME, cell-free, Canis lupus familiaris
[26] = Plasma clearance in rhesus monkey; type: ADME, organism-based, Macaca mulatta; method in brief: as §1
[27] = Fraction unbound in human plasma; type: ADME, cell-free
[28] = Protein binding in human plasma; type: ADME, cell-free; settings: read-out: PPB (converted)

Chain of Cytochrome P450 3A4 (P08684 whole entry): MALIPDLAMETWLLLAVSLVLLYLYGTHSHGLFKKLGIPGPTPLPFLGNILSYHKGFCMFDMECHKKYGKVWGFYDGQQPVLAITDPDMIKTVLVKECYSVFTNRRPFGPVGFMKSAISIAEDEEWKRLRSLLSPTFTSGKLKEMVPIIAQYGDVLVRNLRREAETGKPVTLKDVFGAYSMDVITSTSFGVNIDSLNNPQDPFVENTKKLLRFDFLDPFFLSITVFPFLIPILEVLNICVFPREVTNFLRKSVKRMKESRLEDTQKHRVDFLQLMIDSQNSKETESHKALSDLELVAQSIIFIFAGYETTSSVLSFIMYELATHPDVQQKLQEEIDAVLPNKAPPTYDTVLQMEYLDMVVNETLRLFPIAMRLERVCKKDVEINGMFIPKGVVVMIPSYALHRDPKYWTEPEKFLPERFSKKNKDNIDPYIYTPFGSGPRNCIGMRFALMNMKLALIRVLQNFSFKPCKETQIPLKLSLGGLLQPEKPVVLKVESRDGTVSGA

Q: With `COc1ccc2c(c1)CN(CCN(C)C)CCn1c-2c(C2CCCCC2)c2ccc(C(=O)O)cc21` as the compound, how does the IC50 [1] read?
A: 0.035 µM

Q: What about the EC50 [2] of the same compound?
A: 0.1 µM

Q: Which IC50 [1] does the source give for `CN(C)CC1Cn2c(c(C3CCCCC3)c3ccc(C(=O)O)cc32)-c2ccccc2N1C` (racemic) here?
A: 0.043 µM

Q: What about the EC50 [2] of the same compound?
A: 0.16 µM

Q: With `CN(C)CCN1CCn2c(c(C3CCCCC3)c3ccc(C(=O)O)cc32)-c2ccccc2C1` as the compound, how does the AUC [3] read?
A: 4.2 µM·h

Q: And the IC50 [1]?
A: 0.027 µM

Q: What about the Activity [4] of the same compound?
A: Non-toxic

Q: And the Activity [5]?
A: inactive

Q: And the bioavailability [6]?
A: 74%

Q: And the CLint scaled [7]?
A: 100 mL/min/kg

Q: And the clearance [8]?
A: 2.5 mL/min/kg

Q: And the Activity [9]?
A: Not Active

Q: And the AUC [10]?
A: 23 µM·h

Q: What about the Activity [11] of the same compound?
A: Not Active

Q: And the bioavailability [12]?
A: 31%

Q: And the fraction unbound [13]?
A: 0.07

Q: What about the CLint scaled [14] of the same compound?
A: 51 mL/min/kg

Q: What about the clearance [15] of the same compound?
A: 61 mL/min/kg

Q: What about the dose excreted [16] of the same compound?
A: < 1%

Q: What about the AUC [17] of the same compound?
A: 2 µM·h

Q: What about the dose excreted [18] of the same compound?
A: 4%

Q: And the Stability [19]?
A: Stable

Q: And the CLint scaled [20]?
A: 26 mL/min/kg

Q: And the bioavailability [21]?
A: 57%

Q: And the dose excreted [22]?
A: 1%

Q: What about the Kp at 6 h [23] of the same compound?
A: 16

Q: What about the CLint scaled [24] of the same compound?
A: 5 mL/min/kg

Q: And the fraction unbound [25]?
A: 0.03

Q: What about the clearance [26] of the same compound?
A: 22 mL/min/kg

Q: What about the fraction unbound [27] of the same compound?
A: 0.03

Q: With `CN(C)CC1Cn2c(c(C3CCCCC3)c3ccc(C(=O)O)cc32)-c2ccccc2CN1C` (racemic) as the compound, how does the IC50 [1] read?
A: 0.035 µM

Q: What about the EC50 [2] of the same compound?
A: 0.14 µM

Q: For `COc1ccc2c(c1)CN(C)CCn1c-2c(C2CCCCC2)c2ccc(C(=O)O)cc21`, which AUC [3] is on record?
A: 2.9 µM·h

Q: And the IC50 [1]?
A: 0.055 µM

Q: What about the bioavailability [6] of the same compound?
A: 67%

Q: What about the CLint scaled [7] of the same compound?
A: 43 mL/min/kg

Q: And the clearance [8]?
A: 2.9 mL/min/kg

Q: And the AUC [10]?
A: 18.7 µM·h

Q: And the bioavailability [12]?
A: 83%

Q: And the CLint scaled [14]?
A: 16 mL/min/kg

Q: And the clearance [15]?
A: 32 mL/min/kg

Q: What about the EC50 [2] of the same compound?
A: 0.29 µM

Q: What about the CLint scaled [20] of the same compound?
A: 6 mL/min/kg

Q: What about the CLint scaled [24] of the same compound?
A: 7 mL/min/kg

Q: What does the source list for `CN(C)CC1CN(C)c2ccccc2-c2c(C3CCCCC3)c3ccc(C(=O)O)cc3n21` (racemic)?
A: IC50 [1]: 1.92 µM; EC50 [2]: 13.5 µM

Q: With `CN(C)CC(=O)N1CCn2c(c(C3CCCCC3)c3ccc(C(=O)O)cc32)-c2ccc(F)cc2C1` as the compound, how does the AUC [3] read?
A: 4 µM·h

Q: What about the IC50 [1] of the same compound?
A: 0.06 µM

Q: And the bioavailability [6]?
A: 83%

Q: And the CLint scaled [7]?
A: 16 mL/min/kg

Q: And the clearance [8]?
A: 3 mL/min/kg

Q: What about the AUC [10] of the same compound?
A: 17.6 µM·h

Q: What about the bioavailability [12] of the same compound?
A: 48%

Q: And the fraction unbound [13]?
A: 0.02

Q: What about the CLint scaled [14] of the same compound?
A: 42 mL/min/kg

Q: And the clearance [15]?
A: 12 mL/min/kg

Q: And the EC50 [2]?
A: 0.17 µM

Q: And the CLint scaled [20]?
A: 8 mL/min/kg

Q: And the Kp at 6 h [23]?
A: 8

Q: And the CLint scaled [24]?
A: 13 mL/min/kg

Q: And the fraction unbound [25]?
A: 0.02

Q: What about the fraction unbound [27] of the same compound?
A: 0.02

Q: With `CN(C)CC(=O)N1CCn2c(c(C3CCCCC3)c3ccc(C(=O)O)cc32)-c2ccccc2C1` as the compound, how does the IC50 [1] read?
A: 0.13 µM

Q: What about the EC50 [2] of the same compound?
A: 0.22 µM

Q: What does the source list for `CN(C)CCN1Cc2ccccc2-c2c(C3CCCCC3)c3ccc(C(=O)O)cc3n2CC1=O`?
A: IC50 [1]: 0.11 µM; EC50 [2]: 0.26 µM

Q: Which IC50 [1] does the source give for `CN1Cc2ccccc2-c2c(C3CCCCC3)c3ccc(C(=O)O)cc3n2CC1=O` here?
A: 0.08 µM

Q: What about the fraction unbound [28] of the same compound?
A: 0.003

Q: What about the EC50 [2] of the same compound?
A: 18.9 µM

Q: For `CN(C)C(=O)Cn1c(-c2ccccc2)c(C2CCCCC2)c2ccc(C(=O)O)cc21`, which IC50 [1] is on record?
A: 0.43 µM

Q: And the fraction unbound [28]?
A: 0.029

Q: Which results are given for `CN(C)CCN1Cc2ccccc2-c2c(C3CCCCC3)c3ccc(C(=O)O)cc3n2CCC1=O`?
A: IC50 [1]: 0.86 µM; EC50 [2]: 1.44 µM

Q: For `CN(C)CCN1CCn2c(c(C3CCCCC3)c3ccc(C(=O)O)cc32)-c2ccccc21`, which IC50 [1] is on record?
A: 0.028 µM

Q: Which results are given for `CCN(CC)C1CCN(C(=O)Cn2c(-c3ccc(Cl)cc3)c(C3CCCCC3)c3ccc(C(=O)O)cc32)CC1`?
A: AUC [3]: 0.2 µM·h; IC50 [1]: 0.048 µM; bioavailability [12]: 10%; EC50 [2]: 0.18 µM

Q: With `CN1CCn2c(c(C3CCCCC3)c3ccc(C(=O)O)cc32)-c2ccccc2C1` as the compound, how does the IC50 [1] read?
A: 0.17 µM

Q: What about the EC50 [2] of the same compound?
A: 0.89 µM

Q: With `COc1ccc2c(c1)N(CCN(C)C)CCCn1c-2c(C2CCCCC2)c2ccc(C(=O)O)cc21` as the compound, how does the IC50 [1] read?
A: 0.077 µM

Q: What about the EC50 [2] of the same compound?
A: 0.54 µM

Q: Which results are given for `CN(C)CCN1C(=O)Cn2c(c(C3CCCCC3)c3ccc(C(=O)O)cc32)-c2ccccc21`?
A: IC50 [1]: 0.13 µM; EC50 [2]: 0.41 µM
